From ChEMBL document CHEMBL1135395, “Design and synthesis of potent nonpeptidic farnesyltransferase inhibitors based on a terphenyl scaffold” (J Med Chem, 2002) come the findings set out here.

Experiment [1] has as its target Protein farnesyltransferase (Homo sapiens, UniProt P49354+P49356). The experiment can be described thus: Inhibition of farnesyltransferase from human Burkitt lymphoma (Daudi) cells. In short, it runs like this:
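Partially purified enzyme from Daudi cells was incubated with [3H]FPP and recombinant H-Ras-CVLS at a range of inhibitor concentrations for 30 min at 37 °C. IC50 was determined.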

Experiment [2] deals with Geranylgeranyl transferase type I (Homo sapiens, UniProt P49354+P53609). The experiment can be described thus: Inhibition of partially purified Geranylgeranyl transferase type I (GGTase-I) from human Burkitt lymphoma (Daudi) cells. The essentials:
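Partially purified enzyme from Daudi cells was incubated with [3H]GGPP and recombinant H-Ras-CVLL at a range of inhibitor concentrations for 30 min at 37 °C. The reaction was stopped and filtered on glass fiber filters to separate free from Ras-bound label.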

pIC50: −log10 of the molar value. A value given as a limit tells only on which side of the number the result lay.

On to `O=C(O)c1cccc(-c2ccc(NCc3ccc(S)cc3)cc2-c2ccccc2)c1`, for which the pIC50 in experiment [1] and in experiment [2] was less than 5.00 in each case.
Consider `Cc1cccc(-c2ccc(NC[C@@H](N)CS)cc2)c1`, for which the pIC50 in experiment [1] was 6.11; in experiment [2], less than 4.00.
Take `COC(=O)c1cccc(-c2ccc(NCc3cncn3Cc3ccc(C#N)cc3)cc2-c2ccccc2)c1`: the pIC50 in experiment [1] was 6.42; in experiment [2], 5.16.
For the molecule `COC(=O)c1cccc(-c2ccc(NCc3cccc(S)c3)cc2-c2ccccc2)c1`, the pIC50 in experiment [1] and in experiment [2] was less than 5.00 each time.
As for `COC(=O)c1cccc(-c2ccc(NCc3ccccc3S)cc2-c2ccccc2)c1`, the negative logarithm of the IC50 (pIC50) in experiment [1] and in experiment [2] was less than 5.00 each time.
As to `COC(=O)c1cccc(-c2ccc(NCc3cncn3Cc3ccc([N+](=O)[O-])cc3)cc2-c2ccccc2)c1`, the results for the negative logarithm of the IC50 (pIC50) in experiment [1] and in experiment [2] were 6.51 and 5.23, respectively.
The matching figures for `O=C(O)c1cccc(-c2ccc(NCc3cccc(S)c3)cc2-c2ccccc2)c1`: less than 5.00 and less than 5.00.
On to `Nc1ccc(Cn2cncc2CNc2ccc(-c3cccc(C(=O)O)c3)c(-c3ccccc3)c2)cc1`, for which the negative logarithm of the IC50 (pIC50) in experiment [2] is 5.15.
For the molecule `COc1cc(NC[C@@H](N)CS)ccc1-c1cccc(C(=O)O)c1`, the pIC50 in experiment [1] was 7.43; in experiment [2], 4.46.
The matching figures for `COC(=O)c1cccc(-c2ccc(NCc3cncn3Cc3ccc(N)cc3)cc2-c2ccccc2)c1`: 5.25 and less than 5.00.
With `N[C@@H](CS)CNc1ccc(-c2cccc(C(=O)O)c2)cc1`, the pIC50 was 6.82 in experiment [1] and 4.05 in experiment [2].
For `COC(=O)c1cccc(-c2ccc(NC[C@@H](N)CS)cc2)c1`, the pIC50 in experiment [1] was 6.03; in experiment [2], 4.00.
The matching figures for `COC(=O)c1cccc(-c2ccc(NCc3ccc(S)cc3)cc2-c2ccccc2)c1`: less than 5.00 and less than 5.00.
In experiment [1], `CSCC[C@H](NC(=O)c1ccc(NC[C@@H](N)CS)cc1)C(=O)O` had a negative-log IC50 (pIC50) of 6.82.
`O=C(CCS)Nc1ccc(-c2cccc(C(=O)O)c2)c(-c2ccccc2)c1`: the negative logarithm of the IC50 (pIC50) is 5.42 in experiment [1] and less than 5.00 in experiment [2].
Take `O=C(O)c1cccc(-c2ccc(NC(=O)c3cccc(S)c3)cc2-c2ccccc2)c1`: the pIC50 in experiment [1] and in experiment [2] was less than 5.00 each time.
`N#Cc1ccc(Cn2cncc2CNc2ccc(-c3cccc(C(=O)O)c3)c(-c3ccccc3)c2)cc1`: the results for the pIC50 in experiment [1] and in experiment [2] were 6.37 and 5.36, respectively.
As for `O=C(O)c1cccc(-c2ccc(NCc3cncn3Cc3ccc([N+](=O)[O-])cc3)cc2-c2ccccc2)c1`, the pIC50 in experiment [1] is 6.35; in experiment [2], 5.41.
As for `N[C@@H](CS)CNc1ccc(-c2cccc(C(=O)O)c2)c(-c2ccccc2)c1`, the figures for the negative-log IC50 (pIC50) in experiment [1] and in experiment [2] were 7.70 and 6.19, respectively.
As for `COC(=O)c1cccc(-c2ccc(NC(=O)c3cccc(S)c3)cc2-c2ccccc2)c1`, the pIC50 in experiment [1] and in experiment [2] was less than 5.00 throughout.
`N[C@@H](CS)CNc1ccc(-c2ccccc2)cc1`: the negative-log IC50 (pIC50) was 5.92 in experiment [1] and less than 4.00 in experiment [2].
For `N[C@@H](CS)CNc1ccc(-c2cccc(C3N=NN=N3)c2)cc1`, the negative-log IC50 (pIC50) is 7.52 in experiment [1] and 5.36 in experiment [2].
Taken in the same sequence, the figures for `COC(=O)c1cccc(-c2ccc(NC(=O)CCS)cc2-c2ccccc2)c1` were less than 5.00 and less than 5.00.
As for `O=C(O)c1cccc(-c2ccc(NCc3cnc[nH]3)cc2-c2ccccc2)c1`, the figures for the negative-log IC50 (pIC50) in experiment [1] and in experiment [2] were 5.64 and 5.30, respectively.
The matching figures for `COC(=O)c1cccc(-c2ccc(NCc3c[nH]cn3)cc2-c2ccccc2)c1`: less than 5.00 and less than 5.00.
As for `CCCOc1cc(NC[C@@H](N)CS)ccc1-c1cccc(C(=O)O)c1`, the values for the negative logarithm of the IC50 (pIC50) in experiment [1] and in experiment [2] were 7.39 and 5.62, respectively.

The term pIC50 denotes −log10 of the IC50, conventionally taken in molar units. A higher pIC50 goes with a low IC50.
